Experimental data collected from several papers.
Protocols differ between the studies behind these lines.
Target: Protein kinase C zeta type (PRKCZ, Homo sapiens, UniProt Q05513)
Sequence (Q05513 1-592, as in one of the studies): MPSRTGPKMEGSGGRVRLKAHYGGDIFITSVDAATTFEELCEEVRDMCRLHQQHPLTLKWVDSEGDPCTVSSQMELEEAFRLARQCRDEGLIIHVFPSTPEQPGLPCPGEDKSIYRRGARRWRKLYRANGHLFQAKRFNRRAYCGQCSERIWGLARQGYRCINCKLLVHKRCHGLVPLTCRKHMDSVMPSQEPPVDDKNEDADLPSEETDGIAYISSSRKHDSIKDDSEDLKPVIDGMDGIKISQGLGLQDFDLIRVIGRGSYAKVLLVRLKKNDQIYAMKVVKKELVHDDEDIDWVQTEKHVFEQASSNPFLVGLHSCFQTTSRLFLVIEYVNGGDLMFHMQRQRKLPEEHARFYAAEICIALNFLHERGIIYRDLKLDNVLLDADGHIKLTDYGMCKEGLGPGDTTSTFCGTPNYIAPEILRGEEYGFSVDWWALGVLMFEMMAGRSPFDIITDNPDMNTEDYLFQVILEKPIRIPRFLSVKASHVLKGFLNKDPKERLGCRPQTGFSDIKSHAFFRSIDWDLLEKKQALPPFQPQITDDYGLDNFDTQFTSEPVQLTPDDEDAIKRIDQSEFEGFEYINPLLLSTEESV

The remaining activity of `CC(C)(O)[C@H]1CC[C@H](Nc2ccc3ncc(-c4cccc(C(F)(F)F)c4)n3n2)CC1` is reported as 98% (enzyme activity; inhibitor; 1 µM).
With `CC(C)c1ccc(NC(=O)c2cccs2)c(-c2nc3ccccc3[nH]c2=O)c1` the activity vs control was 97% (enzyme activity; inhibitor; 1 µM).
For `COc1cc(-c2cc(-c3ccc(N4CCNCC4)cc3)cnc2C)cc(OC)c1OC`, the inhibition was 3% (enzyme activity; inhibitor; 1 µM).
`FC(F)c1nc2ccccc2n1-c1nc(N2CCOCC2)nc(N2CCOCC2)n1` gave a remaining activity of 87% (enzyme activity; inhibitor; 10 µM).
`Cc1sc(C(=O)NC2COC2)cc1-n1cc(NC(=O)Nc2c(F)cccc2Cl)cn1` gave a remaining activity of 104% (enzyme activity; inhibitor; 10 µM).
For `O=C1NC(=O)c2cc(Nc3ccc(F)cc3)c(Nc3ccc(F)cc3)cc21`, the remaining signal was 100% (cell-free assay; 0.5 µM).
`Cc1ccc(NC(=O)c2ccc(C)c(C(F)(F)F)c2)cc1C#Cc1nn(C2CCC(O)CC2)c2ncnc(N)c12` (stereo not drawn) gave a remaining signal of 99% (cell-free assay; 10 µM).
`Cc1cnc(NC2CCOCC2)nc1-n1cnc(C(=O)NC(CN)c2cc(F)cc(Cl)c2)c1` (stereo not drawn) gave a remaining activity of 106% (enzyme activity; inhibitor; radiometric; 1 µM).
For `Cc1ccc(Nc2nccc(N(C)c3ccc4c(C)n(C)nc4c3)n2)cc1S(N)(=O)=O`, the inhibition was -3% (enzyme activity; inhibitor; 0.3 µM).
The remaining activity of `CCCOc1ccc(OC)c(F)c1C(=O)c1ccc(C(=O)N[C@@H]2CNC[C@H]2NC(=O)c2ccc3[nH]ncc3c2)cc1` is reported as 60% (enzyme activity; inhibitor; 10 µM).
The inhibition of `CCN(CC)CCNC(=O)c1c(C)[nH]c(/C=C2\C(=O)Nc3ccc(F)cc32)c1C` is reported as -2% (enzyme activity; inhibitor; 10 µM).
`Cn1c2c(Cl)c(Cl)ccc2c2cn[nH]c(=O)c21` gave a ΔTm of 0 °C (thermal stability; DSF; 10 µM).
With `Nc1nc(Nc2ccccc2)sc1C(=O)c1c(F)cccc1F` the remaining activity was 83% (enzyme activity; inhibitor; 10 µM).
`CCC1(CC)NC(=O)c2c(c3ccc(Cl)c(Cl)c3n2C)C1C#N` (stereo not drawn) gave a ΔTm of -0.4 °C (thermal stability; DSF; 10 µM).
`CCCCNc1ncc2c(-c3ccc(F)cc3)nn(C[C@H]3CC[C@H](N)CC3)c2n1` has an inhibition of -19.6% (target engagement in cells; inhibitor; chemoproteomics; 20 mM).
For `CCN(CC)c1ccc(C2=NNC(=O)CC2C)cc1[N+](=O)[O-]` (stereo not drawn), the remaining activity was 102% (enzyme activity; inhibitor; 10 µM).
`C[C@@H](N)[C@H]1CC[C@H](C(=O)Nc2ccncc2)CC1` has an inhibition of 7.4% (enzyme activity; inhibitor; TR-FRET; 10 µM).
`Cn1c2c(c3ccccc31)C(C#N)C(C)(C)NC2=O` (stereo not drawn) has a ΔTm of -0.3 °C (thermal stability; DSF; 10 µM).
